The values that follow come from ChEMBL document CHEMBL1143453 (Bioorg Med Chem Lett, 2005).

SMILES strings stand for the structures. pKi: −log10 of the molar value.

Experiment [1] deals with T1, Alpha-1D adrenergic receptor (Rattus norvegicus) (UniProt P23944).
T1 sequence (whole entry): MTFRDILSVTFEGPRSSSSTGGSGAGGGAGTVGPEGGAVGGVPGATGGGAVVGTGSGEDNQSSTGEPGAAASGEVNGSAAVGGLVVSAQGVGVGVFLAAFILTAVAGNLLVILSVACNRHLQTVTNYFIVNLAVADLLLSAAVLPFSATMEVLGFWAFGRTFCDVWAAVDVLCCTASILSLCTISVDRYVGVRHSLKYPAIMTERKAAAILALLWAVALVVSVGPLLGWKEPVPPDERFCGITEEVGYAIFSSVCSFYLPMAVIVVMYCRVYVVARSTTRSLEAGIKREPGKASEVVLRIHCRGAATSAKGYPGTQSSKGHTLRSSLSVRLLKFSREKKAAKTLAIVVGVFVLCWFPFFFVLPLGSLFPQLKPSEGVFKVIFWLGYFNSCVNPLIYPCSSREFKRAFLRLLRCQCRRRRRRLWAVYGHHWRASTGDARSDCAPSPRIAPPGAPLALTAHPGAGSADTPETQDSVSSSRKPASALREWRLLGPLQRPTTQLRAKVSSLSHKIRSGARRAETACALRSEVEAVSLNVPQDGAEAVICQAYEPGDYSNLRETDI
Briefly: Potency against alpha-1D adrenergic receptor is determined by phenylephrine-induced contractions in rat. The format is functional. A digest of the protocol: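 Isolated rat aorta contracted with phenylephrine, with cumulative concentration–response curves run with and without antagonist. KB = antagonist concentration/(dose ratio − 1) by Schild, where dose ratio is the phenylephrine EC50 with antagonist over EC50 without. Means with 95% confidence limits, N = 4–6 experiments.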

For experiment [2], the target named is T2, Alpha-2A adrenergic receptor (Homo sapiens, UniProt P08913).
T2 sequence (P08913 whole entry): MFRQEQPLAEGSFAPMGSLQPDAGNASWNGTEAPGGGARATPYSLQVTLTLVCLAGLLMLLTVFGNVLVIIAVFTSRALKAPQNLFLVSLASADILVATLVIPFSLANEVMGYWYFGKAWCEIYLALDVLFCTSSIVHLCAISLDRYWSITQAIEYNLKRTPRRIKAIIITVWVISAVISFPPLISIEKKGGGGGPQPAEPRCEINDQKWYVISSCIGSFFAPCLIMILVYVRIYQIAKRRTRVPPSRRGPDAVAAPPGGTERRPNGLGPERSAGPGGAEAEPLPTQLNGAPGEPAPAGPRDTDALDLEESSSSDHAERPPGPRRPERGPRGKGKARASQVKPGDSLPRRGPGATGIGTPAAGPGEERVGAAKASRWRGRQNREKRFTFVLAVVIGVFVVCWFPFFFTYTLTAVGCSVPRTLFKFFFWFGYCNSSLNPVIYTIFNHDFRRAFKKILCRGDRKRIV
In words: (§1) Binding affinity towards human alpha-2A adrenergic receptor expressed in Chinese Hamster ovary (CHO) cells. The format is functional, cell-based.

Experiment [3] concerns the target T3, Alpha-1A adrenergic receptor (Homo sapiens, UniProt P35348).
T3 sequence (P35348 whole entry): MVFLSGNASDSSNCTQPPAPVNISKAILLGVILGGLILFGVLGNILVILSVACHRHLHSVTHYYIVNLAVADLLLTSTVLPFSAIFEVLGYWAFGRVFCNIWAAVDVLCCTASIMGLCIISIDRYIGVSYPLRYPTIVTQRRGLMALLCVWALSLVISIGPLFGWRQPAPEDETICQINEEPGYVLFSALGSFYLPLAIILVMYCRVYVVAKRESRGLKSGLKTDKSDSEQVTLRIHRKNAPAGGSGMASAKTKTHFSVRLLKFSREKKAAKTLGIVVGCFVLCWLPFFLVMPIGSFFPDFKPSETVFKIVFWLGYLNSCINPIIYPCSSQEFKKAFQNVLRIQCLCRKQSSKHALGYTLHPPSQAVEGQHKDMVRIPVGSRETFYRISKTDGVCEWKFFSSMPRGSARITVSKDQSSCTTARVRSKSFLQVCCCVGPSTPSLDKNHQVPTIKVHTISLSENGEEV
In words: Binding affinity towards alpha-1A adrenergic receptor expressed in human embryonic kidney (HEK293) cells. In kind it is cell-based.

Experiment [4] has as its target T2, Alpha-2A adrenergic receptor. Described as §1. The format is cell-based.
The target of experiment [5] is T4, Alpha-2B adrenergic receptor (Homo sapiens, UniProt P18089).
T4 sequence (P18089 whole entry): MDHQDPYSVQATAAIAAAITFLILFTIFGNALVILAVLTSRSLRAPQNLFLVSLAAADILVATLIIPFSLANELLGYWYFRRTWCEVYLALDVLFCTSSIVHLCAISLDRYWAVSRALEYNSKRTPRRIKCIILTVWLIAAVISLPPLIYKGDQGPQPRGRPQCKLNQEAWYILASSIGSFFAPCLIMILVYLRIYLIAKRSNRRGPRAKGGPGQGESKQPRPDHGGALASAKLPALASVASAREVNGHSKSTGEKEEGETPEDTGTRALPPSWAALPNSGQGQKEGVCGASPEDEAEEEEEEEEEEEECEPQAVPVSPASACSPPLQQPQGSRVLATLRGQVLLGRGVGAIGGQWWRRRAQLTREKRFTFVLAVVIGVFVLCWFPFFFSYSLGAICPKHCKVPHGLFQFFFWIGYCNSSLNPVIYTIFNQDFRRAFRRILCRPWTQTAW
Briefly: Binding affinity towards human alpha-2B adrenergic receptor expressed in Chinese Hamster ovary (CHO) cells. The format is cell-based.

In experiment [6] the target is T5, Alpha-2C adrenergic receptor (Homo sapiens, UniProt P18825).
T5 sequence (P18825 whole entry): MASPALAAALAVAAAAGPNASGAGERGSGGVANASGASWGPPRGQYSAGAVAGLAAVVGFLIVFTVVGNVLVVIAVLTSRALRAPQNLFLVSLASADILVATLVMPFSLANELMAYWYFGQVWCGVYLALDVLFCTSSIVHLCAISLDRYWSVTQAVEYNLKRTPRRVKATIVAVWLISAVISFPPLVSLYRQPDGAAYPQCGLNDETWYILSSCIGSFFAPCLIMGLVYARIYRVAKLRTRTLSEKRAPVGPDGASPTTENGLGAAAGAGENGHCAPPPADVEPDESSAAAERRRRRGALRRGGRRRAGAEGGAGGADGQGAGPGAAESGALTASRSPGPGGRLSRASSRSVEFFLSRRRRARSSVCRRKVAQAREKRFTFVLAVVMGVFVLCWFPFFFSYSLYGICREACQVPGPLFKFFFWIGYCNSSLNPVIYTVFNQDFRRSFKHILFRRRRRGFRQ
In words: Binding affinity towards human alpha-2C adrenergic receptor expressed in Chinese Hamster ovary (CHO) cells. The format is cell-based.

Experiment [7] addresses T6, Alpha-1B adrenergic receptor (Homo sapiens, UniProt P35368).
T6 sequence (P35368 whole entry): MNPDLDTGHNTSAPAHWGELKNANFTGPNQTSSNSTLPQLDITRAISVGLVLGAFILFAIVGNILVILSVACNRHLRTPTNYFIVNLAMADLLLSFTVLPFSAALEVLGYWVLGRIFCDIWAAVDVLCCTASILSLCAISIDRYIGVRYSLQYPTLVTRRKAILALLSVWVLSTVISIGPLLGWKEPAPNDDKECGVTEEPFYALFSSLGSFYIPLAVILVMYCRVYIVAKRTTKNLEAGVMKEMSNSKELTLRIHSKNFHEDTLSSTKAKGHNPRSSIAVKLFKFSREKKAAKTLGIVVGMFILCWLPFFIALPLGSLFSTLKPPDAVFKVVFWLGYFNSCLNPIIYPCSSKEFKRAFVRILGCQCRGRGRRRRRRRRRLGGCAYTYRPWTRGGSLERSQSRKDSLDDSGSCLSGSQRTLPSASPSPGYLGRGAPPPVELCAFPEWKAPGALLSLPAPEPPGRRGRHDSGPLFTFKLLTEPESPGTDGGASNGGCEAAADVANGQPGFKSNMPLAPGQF
Briefly: Binding affinity towards human alpha-1B adrenergic receptor expressed in human embryonic kidney (HEK293) cells.

Experiment [8] has as its target T7, Alpha-1D adrenergic receptor (Homo sapiens, UniProt P25100).
T7 sequence (P25100 whole entry): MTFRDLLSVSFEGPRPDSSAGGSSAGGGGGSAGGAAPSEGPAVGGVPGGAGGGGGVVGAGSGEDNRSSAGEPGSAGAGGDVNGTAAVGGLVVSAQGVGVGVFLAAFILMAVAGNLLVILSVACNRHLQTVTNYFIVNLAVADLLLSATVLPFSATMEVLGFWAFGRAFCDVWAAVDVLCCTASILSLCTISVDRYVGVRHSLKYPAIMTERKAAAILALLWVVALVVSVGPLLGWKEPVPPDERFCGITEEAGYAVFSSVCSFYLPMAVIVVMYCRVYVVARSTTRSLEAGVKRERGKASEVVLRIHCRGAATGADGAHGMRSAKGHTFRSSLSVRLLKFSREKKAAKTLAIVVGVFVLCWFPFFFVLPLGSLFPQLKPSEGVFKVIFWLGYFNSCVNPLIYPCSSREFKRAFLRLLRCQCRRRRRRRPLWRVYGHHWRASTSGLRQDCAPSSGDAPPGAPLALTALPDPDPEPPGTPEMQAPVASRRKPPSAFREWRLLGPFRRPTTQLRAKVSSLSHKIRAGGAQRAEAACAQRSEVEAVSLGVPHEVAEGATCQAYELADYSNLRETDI
In words: Binding affinity towards human alpha-1D adrenergic receptor expressed in human embryonic kidney (HEK293) cells.

As a reminder, the pKi is the negative decadic logarithm of the Ki, by convention in mol/L. Read a low pKi as a high Ki. As to `COc1cccc(N(NC2=NCCO2)c2ccc(C)cc2)c1`, the Kb in experiment [1] was over 30000 nM. Besides, the pKi in experiment [2] is 4.61; in experiment [3], 5.24.

In turn, `Cc1ccc(N(NC2=NCCN2)c2cccc(O)c2)cc1` registered a Kb in experiment [1] of 2.9 nM. Also, the pKi in experiment [3] is 7.57; in experiment [4] it was 7.62; in experiment [5], 7.74; in experiment [6] it was 7.89; in experiment [7], 6.07; in experiment [8], 7.30.

Take `COc1cccc(N(NC2=NCCN2)c2ccc(C)cc2)c1`: the Kb in experiment [1] is 7.4 nM. Further, the pKi in experiment [3] is 7.70; in experiment [4], 8.20; in experiment [5] it was 8.14; in experiment [6], 8.42; in experiment [7] it was 6.99; in experiment [8], 7.76.

In turn, `Cc1ccc(N(NC2=NCCO2)c2cccc(O)c2)cc1` gave a Kb in experiment [1] of 13000 nM. Also, the pKi is 5.25 in experiment [3] and 4.73 in experiment [4].
